The source made the active and inactive calls. No cut-off for these calls is given here.
Columns and labels:
[1] = tested on: MV4-11; assay: Antitumor activity against human MV4-11 cells xenografted in BALB/c mouse assessed as tumor growth inhibition at 60 mg/kg,po QD for 28 days; type: functional; settings: MV4-11, 672 h, time 28 day, read-out: TGI
Summary of the method: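 Single-agent efficacy in MV-4-11 AML mouse xenograft. Tumor volume (mm3) and percent body-weight change were tracked over the treatment days.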

[2] = Volume of distribution at steady state in rat at 1 mg/kg,iv; type: ADME, organism-based; settings: in vivo, read-out: Vdss
[3] = Unbound Cmax in human patient with progression lymphoma at 300 mg,po QD consecutively for 14 days; type: ADME; settings: in vivo, 336 h, time 14 day
Summary of the method: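 Oral dosing in patients with hematologic malignancies, cycles at escalating doses; 300 mg cohort sampled at day 14. Unbound Cmax = free fraction × Cmax.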

[4] = Toxicity in dog assessed as GI mucosal atrophy at 2 to 6 mg/kg,po QD consecutive for 14 days followed by 2 weeks recovery period; type: organism-based, Canis lupus familiaris; settings: in vivo, 336 h, dose 2-6 mg/kg, time 14 day
Summary of the method: (§1)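 Oral suspension given once daily for 14 consecutive days (rat 2, 6, 20 mg/kg; dog 2, 4, 6 mg/kg) in dose range-finding and GLP repeat-dose studies, GLP arms with an added 2-week recovery period; histopathology and clinical pathology findings recorded.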

[5] = Toxicity against BALB/c mouse plasma xenografted with human MV4-11 cells assessed as body weight loss at 30 mg/kg,po QD for 28 days; type: organism-based; settings: in vivo, 672 h, time 28 day
Summary of the method: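 Body weight change (%) followed in MV-4-11 AML mouse xenograft during 28 days of oral single-agent dosing (30 mg/kg once or twice daily, 60 mg/kg once daily), vehicle PO BID as control.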

[6] = Unbound clearance in dog at 0.5 mg/kg,iv; type: ADME, organism-based, Canis lupus familiaris; settings: in vivo
[7] = Toxicity in rat assessed as hypocellularity of bone marrow with associated anemia and thrombocytopenia at 2 to 20 mg/kg,po QD consecutive for 14 days followed by 2 weeks recovery period; type: organism-based; settings: in vivo, 336 h, dose 2-20 mg/kg, time 14 day; summary of the method: as §1
[8] = Total clearance in rat at 1 mg/kg,iv; type: ADME, organism-based; settings: in vivo
[9] = Unbound clearance in rat at 1 mg/kg,iv; type: ADME, organism-based; settings: in vivo
[10] = Clearance in dog assessed as liver blood flow at 0.5 mg/kg,iv; type: ADME, organism-based, Canis lupus familiaris; settings: in vivo
[11] = Toxicity in rat assessed as GI mucosal atrophy at 2 to 20 mg/kg,po QD consecutive for 14 days followed by 2 weeks recovery period; type: organism-based; settings: in vivo, 336 h, dose 2-20 mg/kg, time 14 day; summary of the method: as §1
[12] = target: Bromodomain-containing protein 8 (Homo sapiens, UniProt Q9H0E9); assay: Binding affinity to BRD8 bromodomain (unknown origin) incubated for 60 mins by TR-FRET assay
Chain of Bromodomain-containing protein 8 (Q9H0E9 whole entry): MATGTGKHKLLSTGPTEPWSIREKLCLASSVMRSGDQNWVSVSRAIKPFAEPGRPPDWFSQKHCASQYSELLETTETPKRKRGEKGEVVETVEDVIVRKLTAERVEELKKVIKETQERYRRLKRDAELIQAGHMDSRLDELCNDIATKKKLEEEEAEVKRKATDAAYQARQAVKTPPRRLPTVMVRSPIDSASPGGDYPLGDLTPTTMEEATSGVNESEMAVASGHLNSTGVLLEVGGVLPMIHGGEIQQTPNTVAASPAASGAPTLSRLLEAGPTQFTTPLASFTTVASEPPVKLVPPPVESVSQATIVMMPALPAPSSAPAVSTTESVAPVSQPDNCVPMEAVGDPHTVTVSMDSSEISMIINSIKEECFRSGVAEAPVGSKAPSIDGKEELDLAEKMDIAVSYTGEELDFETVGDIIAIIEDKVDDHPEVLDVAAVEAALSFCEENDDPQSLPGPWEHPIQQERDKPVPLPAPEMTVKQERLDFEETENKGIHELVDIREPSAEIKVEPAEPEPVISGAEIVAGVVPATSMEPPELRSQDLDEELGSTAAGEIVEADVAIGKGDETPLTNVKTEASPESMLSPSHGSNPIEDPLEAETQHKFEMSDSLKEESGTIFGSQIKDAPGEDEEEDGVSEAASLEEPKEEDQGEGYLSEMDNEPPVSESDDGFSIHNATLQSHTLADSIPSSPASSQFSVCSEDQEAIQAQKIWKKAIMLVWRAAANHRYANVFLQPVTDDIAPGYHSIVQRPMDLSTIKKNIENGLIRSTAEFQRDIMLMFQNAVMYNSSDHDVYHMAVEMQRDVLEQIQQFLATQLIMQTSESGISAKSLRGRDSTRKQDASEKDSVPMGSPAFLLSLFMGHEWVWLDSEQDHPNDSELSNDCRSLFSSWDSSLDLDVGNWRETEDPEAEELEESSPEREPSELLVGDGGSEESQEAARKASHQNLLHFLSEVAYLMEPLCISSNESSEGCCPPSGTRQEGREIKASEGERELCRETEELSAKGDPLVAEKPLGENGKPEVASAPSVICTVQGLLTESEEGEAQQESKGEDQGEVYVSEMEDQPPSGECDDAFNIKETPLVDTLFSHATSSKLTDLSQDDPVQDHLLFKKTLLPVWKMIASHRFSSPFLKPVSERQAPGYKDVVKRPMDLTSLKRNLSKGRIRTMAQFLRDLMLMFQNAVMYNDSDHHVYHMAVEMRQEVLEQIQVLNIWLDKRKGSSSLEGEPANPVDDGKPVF

[13] = target: T1, Bromodomain-containing protein 9 (Homo sapiens, UniProt Q9H8M2); assay: Binding affinity to BRD9 bromodomain (unknown origin) incubated for 60 mins by TR-FRET assay
T1 sequence (Q9H8M2 whole entry): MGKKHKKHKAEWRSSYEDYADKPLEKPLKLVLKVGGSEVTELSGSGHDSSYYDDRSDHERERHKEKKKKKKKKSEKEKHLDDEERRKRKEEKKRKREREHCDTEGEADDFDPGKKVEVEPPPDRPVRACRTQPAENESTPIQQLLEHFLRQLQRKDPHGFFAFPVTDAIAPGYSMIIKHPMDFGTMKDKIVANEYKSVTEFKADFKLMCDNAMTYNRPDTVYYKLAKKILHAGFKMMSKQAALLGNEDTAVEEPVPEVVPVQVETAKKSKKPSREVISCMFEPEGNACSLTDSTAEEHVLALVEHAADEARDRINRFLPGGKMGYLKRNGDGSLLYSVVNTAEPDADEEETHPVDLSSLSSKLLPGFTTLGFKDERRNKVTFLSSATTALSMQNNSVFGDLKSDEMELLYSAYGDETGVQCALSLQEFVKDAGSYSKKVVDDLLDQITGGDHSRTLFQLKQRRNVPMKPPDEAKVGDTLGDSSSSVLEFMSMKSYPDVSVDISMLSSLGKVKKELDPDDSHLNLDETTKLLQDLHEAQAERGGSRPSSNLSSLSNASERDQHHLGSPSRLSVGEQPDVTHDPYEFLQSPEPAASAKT

[14] = Toxicity in dog assessed as lymphoid depletion at 2 to 6 mg/kg,po QD consecutive for 14 days followed by 2 weeks recovery period; type: organism-based, Canis lupus familiaris; settings: in vivo, 336 h, dose 2-6 mg/kg, time 14 day; summary of the method: as §1
[15] = Cmax in human patient with progression lymphoma at 300 mg,po QD consecutively for 14 days; type: ADME; set-up: time 14 day, dose 300 mg, route po; settings: in vivo
Summary of the method: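 Phase I trial in patients with hematologic malignancies, oral dosing once daily with escalating cohorts; values are from the 300 mg dose on day 14. AUC0-24 was taken as exposure over 24 h. Apparent clearance was calculated as Dose/AUC0-24.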

[16] = tested on: MV4-11; assay: Antitumor activity against human MV4-11 cells xenografted in BALB/c mouse assessed as complete tumor growth inhibition at 10 mg/kg,sc BID in presence of doxorubicin at 2 mg/kg,iv BIW for 28 days; type: functional, organism-based; settings: time 28.0 day
[17] = Half life in rat plasma at 1 mg/kg,iv; type: ADME, organism-based

Question: With Cc1noc2c1-c1ccccc1C(c1ccc(Cl)cc1)=N[C@H]2CC(N)=O [PELABRESIB] as the compound, how does the inhibition in vivo at 60 mg/kg [1] read?
Answer: The inhibition in vivo at 60 mg/kg was 74%.

Question: What about the Vd [2] of the same compound?
Answer: The Vd was 1.3 L/kg.

Question: What about the fCmax [3] of the same compound?
Answer: Its fCmax is 0.3 µM.

Question: What about the Activity [4] of the same compound?
Answer: The Activity was “Toxic”.

Question: What about the Activity [5] of the same compound?
Answer: Its Activity is “Non-Toxic”.

Question: And the CL free [6]?
Answer: The CL free was 46.7 mL/min/kg.

Question: What about the Activity [7] of the same compound?
Answer: The Activity was “Toxic”.

Question: What about the clearance [8] of the same compound?
Answer: The clearance was 20 mL/min/kg.

Question: What about the CL free [9] of the same compound?
Answer: Its CL free is 283 mL/min/kg.

Question: And the QH [10]?
Answer: The QH was 6%.

Question: And the Activity [11]?
Answer: The Activity was “Toxic”.

Question: What about the IC50 [12] of the same compound?
Answer: The IC50 was over 15 µM.

Question: And the IC50 [13]?
Answer: Its IC50 is over 80 µM.

Question: And the Activity [14]?
Answer: Its Activity is “Toxic”.

Question: And the Cmax [15]?
Answer: Its Cmax is 5.9 µM.

Question: What about the Activity [16] of the same compound?
Answer: Its Activity is “Active”.

Question: And the half-life [17]?
Answer: The half-life was 55.8 min.

Source: ChEMBL document CHEMBL5252513, “Identification of a Benzoisoxazoloazepine Inhibitor (CPI-0610) of the Bromodomain and Extra-Terminal (BET) Family as a Candidate for Human Clinical Trials” (J Med Chem, 2016)
